In the EternaBench riboswitch data:

System: MS2 coat protein
Assay: apparent Kd, MS2 coat protein; higher = weaker binding; RNA-MaP array; FMN 200 µM where present
Summary of the method: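 The apparent Kd comes from binding curves fitted cluster by cluster, filtered, and summarised as a median. Those curves followed SNAP-549-labelled MS2 coat protein from 0.7 or 1.5 nM, doubling to 3 µM, on Illumina sequencing-chip clusters where stalled E. coli RNA polymerase had transcribed the designs, without and then with constant ligand. The buffer was 100 mM Tris-HCl pH 7.5, 80 mM KCl, 4 mM MgCl2, BSA, DTT, yeast tRNA and Tween-20, and green signal was normalised to red-channel RNA signal and control-cluster median Fmax.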

[1] = designed as: OFF switch for flavin mononucleotide, no ligand
[2] = ligand present: flavin mononucleotide, designed as: OFF switch for flavin mononucleotide
[3] = designed as: ON switch for flavin mononucleotide, no ligand
[4] = ligand present: flavin mononucleotide, designed as: ON switch for flavin mononucleotide

For “CCACCCUGAGGAUAUCCACCCUCAUACAUGAGGAUCACCCAUGUUAAUGCCUGAGUUCCCGGAGAAGGCAGAUUCC”, the “apparent Kd” value [1] was 86.5 nM and the “apparent Kd” value [2] was 63.8 nM.

In the case of “UGACCACAUGAGGAUCACCCAUGUGAGGAUAUCAGAAUACGGCAUCGGGCCGUACUUUUGAGAAGGCACAUAAA”, the “apparent Kd” value [1] was 24.1 nM and the “apparent Kd” value [2] was 65.2 nM.

In the case of “UGGCACUAGGGAGGAUAUGGGAAGAUACAUGAGGAUCACCCAUGUUUAAGAAUGCCGAGAGGCAACUAGAAGGCCCUAGUACCU”, the “apparent Kd” value [3] was 486 nM and the “apparent Kd” value [4] was 19.3 nM.

“AGCUGUGGCCGAGGAUAUCUACCUUCAAUAACCGAAAUAUAAUCGGACAUGAGGAUCACCCAUGUAGAGAAGGCGGUCUCAGCA” was tested, and the “apparent Kd” value [1] was 14.8 nM and the “apparent Kd” value [2] was 96.2 nM.

In the case of “UGUUUUCGAGGAUAUACAUGAGGAUCACCCAUGUGGAUUCACACUGACAGUUCCUUUUGUAGAAGGUGAUAGGC”, the “apparent Kd” value [1] was 124 nM and the “apparent Kd” value [2] was 170 nM.

For “UGGAUCAUCGGAGGAUAUCAUGUAAAUACAUGAGGAUCACCCAUGUCGAUGGAGACAUCGGAGAUUGAGAAGGCCGAUGAUCCU”, the “apparent Kd” value [3] was 437 nM and the “apparent Kd” value [4] was 25.7 nM.

With “GCUGCUCAUGAGAAGGCGAUCAUGAAACAUGAUCGAGGAUAUCAUGUAAACAUGAGGAUCACCCAUGUAUGGGUAUUAUGCAGC” the “apparent Kd” value [3] was 117 nM and the “apparent Kd” value [4] was 40.5 nM.

With “AUCAGCUCGUCAGGAUAUACAUCACUGCUUCGGCAGUGUAUCUUAACAACAUGAGGAUCACCCAUGUAGAAGGGACGAGCUGAU” the “apparent Kd” value [1] was 17.6 nM and the “apparent Kd” value [2] was 24.5 nM.

In the case of “AGCCACAGUUCAGGAUAUGCGGGCCGACUGGUAGCAGAAGGGAACAUGAGGAUCACCCAUGUAGGUCAUACGGGCUACGUCGAA”, the “apparent Kd” value [1] was 11.6 nM and the “apparent Kd” value [2] was 45.6 nM.

For “GGGCUCGGAGGAUAUACAUGAGGAUCACCCAUGUACUCGGGCUCUAUUGGGCUCGGGUGUAGAAGGUCGGGCUC”, the “apparent Kd” value [1] was 14.9 nM and the “apparent Kd” value [2] was 14.6 nM.

“GGAUAGGACAGAGGAUAUACGUGCUAGAGAUACUAGGAAAAUUUCCUCACAUGAGGAUCACCCAUGUAGAAGGCUGUCCUAUCG” was tested, and the “apparent Kd” value [1] was 305 nM and the “apparent Kd” value [2] was 51.7 nM.

“AAUAAACUCACAGGAUAUAGCAGAUGUCGCGUGAACUUACAGGCGACGAGGCUAGAAGGGUGACCACAUGAGGAUCACCCAUGU” was tested, and the “apparent Kd” value [3] was 738 nM and the “apparent Kd” value [4] was 103 nM.

In the case of “AGCUGUGGCCGAGGAUAUACAUCCUUUAUAACCGAUGAAUAUCAUCGGACAUGAGGAUCACCCAUGUAGAAGGCGGUCUCAGCA”, the “apparent Kd” value [1] was 149 nM and the “apparent Kd” value [2] was 750 nM.

“UUUUAGUGAGGAUAUACAUUUUUUUAAUUAUUUAUAAUAUUACAUGAGGAUCACCCAUGUAGAAGGCACAUUUU” was tested, and the “apparent Kd” value [1] was 24.3 nM and the “apparent Kd” value [2] was 22.4 nM.

In the case of “GACAUGGUCCAGAAGGGCUAUUUAUUUAAUUAUUAUUUAGAACAGCAUAGCAGGAUAUGGUUAACAUGAGGAUCACCCAUGUUC”, the “apparent Kd” value [3] was 26.2 nM and the “apparent Kd” value [4] was 20.8 nM.

In the case of “GGAUGAUUAAUAGGAUAUUAUUUGUAAAUUGGUUAAGAAGGAUUAAUGAUUUAAACGACCUGUUACAUGAGGAUCACCCAUGUU”, the “apparent Kd” value [3] was 45.1 nM and the “apparent Kd” value [4] was 35.2 nM.

“GAUCACUCUGUGAGGAUAUGAGGGCUCUUAGAGUAUCAGAAGGCACAUGAGGAUCACCCAUGUAUUCCGUUCUA” was tested, and the “apparent Kd” value [1] was 42.5 nM and the “apparent Kd” value [2] was 259 nM.

For “AGCCGAGUAGGAUAUGCAUACUUACAGGAAAGCUGUAUGGUACAUGAGGAUCACCCAUGUAGAAGGGCUCUGAA”, the “apparent Kd” value [1] was 25 nM and the “apparent Kd” value [2] was 21.2 nM.

For “UACCUGAGGCAAAGCUUUAGGUAUACAUGAGGAUCACCCAUGUAGGAUAUGGUAGGCUUUGCUUACCAGAAGGACAUGUAAAUU”, the “apparent Kd” value [1] was 20.5 nM and the “apparent Kd” value [2] was 67.8 nM.

“ACAUGAGGAUCACCCAUGUUCGUUGAAGAAGGUACGUAUGGCUGUGGCAGGAAUAUAGUUAUAUGUAAGGAUAUUCUCAUAAUU” was tested, and the “apparent Kd” value [3] was 13.1 nM and the “apparent Kd” value [4] was 7.11 nM.

With “CUGAUGUUAGGAUAUCAGGCGCCCGCCACUAGCAAGGCGCAUGAGAAGGGACAUGAGGAUCACCCAUGUAGUAA” the “apparent Kd” value [1] was 28.1 nM and the “apparent Kd” value [2] was 50 nM.

For “UGUCGGAGCAGAGGAUAUUACAUGAGGAUCACCCAUGUAAAUGGAAUAAGCUGGAAACAGCAAUGUAAGAAGGCUGCUCCGACA”, the “apparent Kd” value [1] was 70.2 nM and the “apparent Kd” value [2] was 619 nM.

“CCGGAACAUGAGGAUCACCCAUGUGAGGAUAUCGUACGUUCGUCGAUAGACGAUCGUACGAGAAGGCACGCCGG” was tested, and the “apparent Kd” value [1] was 18.2 nM and the “apparent Kd” value [2] was 17.3 nM.

In the case of “UCAUAUUUACAAGGAUAUCAAUUAAUUAAACAUCCUACAUGAGGAUCACCCAUGUUAAAAUAUUAUGAGAAGGUGUAUUGUCGG”, the “apparent Kd” value [3] was 32.7 nM and the “apparent Kd” value [4] was 40.3 nM.
